Screens from PubChem BioAssay.
An excerpt weighted towards active compounds, which were near 3.9% of everything screened.
OX1R antag-1: antagonists of human orexin 1 receptor. O43613. CHO/OX1R cells, Fluo-8 calcium fluorescence, orexin A. inhibition, % at 5 µM. 330,000 tested, 0.43% active. AID 434989;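 active = inhibition above its plate's threshold, mean inhibition of all tested compounds on the plate plus 3 SD, cut at about 37% in these data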;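 note: 0% = orexin A challenge wells and 100% = SB-334867-A antagonist wells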
Target sequence (O43613 whole entry, looked up): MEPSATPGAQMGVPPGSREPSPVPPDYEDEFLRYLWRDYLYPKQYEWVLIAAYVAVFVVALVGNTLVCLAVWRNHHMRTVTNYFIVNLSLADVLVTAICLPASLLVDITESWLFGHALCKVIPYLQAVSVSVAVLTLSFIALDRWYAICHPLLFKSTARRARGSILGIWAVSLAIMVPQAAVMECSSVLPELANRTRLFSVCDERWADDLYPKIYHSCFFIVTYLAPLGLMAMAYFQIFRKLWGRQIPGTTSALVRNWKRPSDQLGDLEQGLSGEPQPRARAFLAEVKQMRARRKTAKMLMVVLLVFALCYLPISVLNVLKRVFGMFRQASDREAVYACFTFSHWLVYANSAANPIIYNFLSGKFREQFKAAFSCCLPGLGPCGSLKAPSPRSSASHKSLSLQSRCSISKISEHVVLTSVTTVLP
TAAR1 ag: human TAAR1 agonism | Q96RJ0 | CHO RD-HGA16 TAAR1, Fluo-8 calcium fluorescence; vehicle wells 0%, saturating PEA agonist 100% | activation, % at 3 µM | 360,000 tested, 0.99% active;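 active = activation above the mean activation of all test compounds in the run plus 3 SD, cut at about 38% in these data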
Target sequence (Q96RJ0 whole entry, looked up): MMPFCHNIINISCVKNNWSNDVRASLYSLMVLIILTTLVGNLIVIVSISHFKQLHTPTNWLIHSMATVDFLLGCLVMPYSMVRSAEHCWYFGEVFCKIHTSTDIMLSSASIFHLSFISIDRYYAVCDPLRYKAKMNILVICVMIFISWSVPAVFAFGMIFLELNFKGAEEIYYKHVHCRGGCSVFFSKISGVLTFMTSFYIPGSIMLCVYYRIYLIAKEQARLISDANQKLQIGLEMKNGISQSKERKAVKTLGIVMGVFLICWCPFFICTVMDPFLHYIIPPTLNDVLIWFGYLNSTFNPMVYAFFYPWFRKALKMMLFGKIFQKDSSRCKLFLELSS
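Assay system: CHO-derived RD-HGA16 cells with stable Gα16 and human TAAR1; timing: 17-24 h seeding, 75 min 37 °C dye, 30 min RT; read-out: % activation from peak over basal fluorescence ratio, DMSO-to-PEA scaled; measured by: kinetic Fluo-8 calcium fluorescence; benchmarks: low control DMSO, high control PEA (EC100); doses: 3 µM single concentration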
TAAR1 antag: human TAAR1 antagonism; CHO RD-HGA16 TAAR1, Fluo-8 calcium fluorescence, antagonist; inhibition, % at 3 µM; 360,000 tested, 1.5% active;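 active = inhibition above a per-plate cutoff, the mean inhibition of test compounds on that plate plus 3 SD, cut at about 49% in these data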;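 note: 0% = DMSO plus EC80 beta-PEA response and 100% = DMSO alone without agonist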
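Test system: CHO RD-HGA16 cells bearing hTAAR1 | Reagent: β-PEA, EC80 | Compound dosing: 3 µM, single point | Schedule: Dye loading 75 min at 37 °C, then 30 min room temperature | Signal: Calcium fluorescence with Fluo-8 | Evaluation: Percent inhibition of PEA-evoked calcium signal, max/basal emission ratio | Control set: DMSO-only wells and EC80 β-PEA-stimulated wells | Repeats: Singlicate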
OX1R antag-2: antagonists of human orexin 1 receptor (OX1R); 330,000 tested, 1.8% active; inhibition, % at 6.6 µM; OX1R-expressing cells, FRET antagonist read-out; AID 485270; in the data active = inhibition mostly above about 38%, no sharp cut-off; inactive = mostly below about 40%;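 note: 0% = agonist challenge alone and 100% = reference antagonist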
CHO parental Ca: counter-screen: ATP calcium response change in parental CHO cells; parental CHO-K1, ATP-induced calcium, Fluo-8 fluorescence; 330,000 tested, 0.63% active; inhibition, % at 5.6 µM;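 active = inhibition above that plate's mean sample inhibition plus 3 SD, cut at about 26% in these data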;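 note: 0% = ATP-challenged DMSO wells and 100% = DMSO wells without ATP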
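Assay system: untransfected parental CHO cell line. Also added: ATP agonist challenge. Dosing: one dose, 5.6 µM nominal. Measured by: Fluo-8 fluorescence. Read-out: % inhibition. Benchmarks: ATP wells versus no-ATP DMSO wells. Repeats: no replicates.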
OX1R Ca confirm: confirmation of human orexin 1 receptor antagonists; shares compounds with OX1R antag-1; CHO/OX1R cells, orexin A calcium Fluo-8 fluorescence; inhibition, % at 5 µM; 1,100 tested, 38% active; in the data active = inhibition above about 29%;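 note: 0% = agonist challenge alone and 100% = reference antagonist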
CHO Ca counter: counter-screen: parental CHO calcium response change, triplicate; shares compounds with OX1R antag-1; parental CHO-K1, ATP-induced calcium, Fluo-8 fluorescence; inhibition, % at 5.6 µM; 1,100 tested, 9.3% active; AID 492965;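 active = inhibition above a per-plate limit, the mean inhibition of that plate's test compounds plus 3 SD, cut at about 25% in these data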;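 note: 0% = ATP challenge with DMSO and 100% = DMSO without ATP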
OX1R HTRF conf: OX1R (human) antagonism, HTRF confirmed; shares compounds with OX1R antag-2; OX1R-expressing cells, HTRF antagonist assay; inhibition, % at 6.6 µM; 1,800 tested, 49% active; AID 492964; in the data active = inhibition above about 55%;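 note: CHO cells expressing OX1R stimulated with orexin A at about EC80; 0% = agonist challenge alone and 100% = reference antagonist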
CHO-K1 HTRF cnt: signal in parental CHO-K1 cells, OX1R antagonist counter-screen | shares compounds with OX1R antag-2 | HTRF counterscreen | inhibition, % at 6.6 µM | 1,800 tested, 48% active; in the data active = inhibition above about 17%;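 note: 0% = agonist challenge with vehicle and 100% = vehicle alone without agonist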
nonsel antag count: nonselective antagonism, TAAR1 counter-screen; shares compounds with TAAR1 antag; inhibition, % at 3 µM; 2,400 tested, 77% active; counterscreen cell line, calcium fluorescence, antagonist mode; in the data active = inhibition above about 22%;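 note: CHO-Ga16 host cells stimulated with ATP at an EC80 level; 0% = agonist EC80 plus vehicle and 100% = vehicle without agonist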
TAAR1 ant conf: confirmation of human TAAR1 antagonists; shares compounds with TAAR1 antag; TAAR1-expressing cells, fluorescence antagonist read-out; inhibition, % at 3 µM; 2,400 tested, 40% active; AID 651785; in the data active = inhibition above about 49%;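 note: CHO-Ga16 host cells challenged with agonist PEA near its EC80; 0% = agonist at EC80 plus vehicle and 100% = vehicle with no agonist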
Ga16 nonsel ag: nonselective Ga16 agonist in TAAR1 antagonist counter-screen; activation, % at 3 µM; shares compounds with TAAR1 antag; Ga16-expressing cells, calcium fluorescence, agonist counterscreen; 2,400 tested, 18% active; AID 651953; in the data active = activation above about 12%;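 note: 0% = vehicle wells and 100% = saturating stimulus response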
TAAR1 ag counter: TAAR1 agonism, antagonist counter-screen. shares compounds with TAAR1 antag. hTAAR1 cell line, fluorescence activation, agonist mode. activation, % at 3 µM. 2,400 tested, 2% active. AID 651955; in the data active = activation above about 37%;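 note: CHO cells stably expressing TAAR1 with calcium dye readout; 0% = DMSO vehicle and 100% = full agonist response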
* marks the source's active call; other numbers are inactive results; . = no result shown.

SMILES | OX1R antag-1 | TAAR1 ag | TAAR1 antag | OX1R antag-2 | CHO parental Ca | OX1R Ca confirm | CHO Ca counter | OX1R HTRF conf | CHO-K1 HTRF cnt | nonsel antag count | TAAR1 ant conf | Ga16 nonsel ag | TAAR1 ag counter
CC(=O)c1cccc(NC(=O)CSc2ccc(-c3ccco3)nn2)c1 | -23.1 | 2.0 | -1.4 | 10.4 | -15.9 | . | . | . | . | . | . | . | .
O=C(O)c1cccc(NC(=O)c2ccc(Cl)c(S(=O)(=O)N3CCCCCC3)c2)c1 | 17.3 | 1.7 | 45.9 | 17.6 | -9.6 | . | . | . | . | . | . | . | .
O=C(c1ccncc1)c1ccc(N2CCN(C3CC(=O)N(Cc4ccccc4)C3=O)CC2)cc1 (stereo not given) | 33.1 | 27.1 | 50.9* | 70.7* | 21.2 | -0.8 | -0.1 | 19.6 | 0.7 | 26.4* | 26.8 | 11.3 | 10.2
COc1cccc(OC)c1C(=O)Nc1nc(-c2ccccc2)cs1 | 38.5* | 8.3 | -17.8 | 97.0* | -16.6 | 30.3* | -9.2 | 89.0* | 5.1 | . | . | . | .
COc1ccc(C2CCCCC2SCC(=O)O)cc1OC (stereo not given) | . | 0.6 | 0.0 | . | . | . | . | . | . | . | . | . | .
CSc1cccc(NC(=O)C2CCCN(S(=O)(=O)c3ccc(F)cc3)C2)c1 (stereo not given) | 53.0* | 12.3 | 56.0* | 84.0* | -4.3 | 54.6* | -1.1 | 78.9* | 2.5 | 22.6* | 33.0 | 4.3 | 1.7
CCC[C@@H](NS(=O)(=O)c1ccc(C)cc1)C(=O)Oc1ccc2c3c(c(=O)oc2c1)CCC3 | 23.2 | 8.2 | 90.4* | 6.2 | 23.5 | 38.5* | -21.0 | . | . | 46.6* | 70.3* | 10.7 | 10.4
CCO[C@H]1OC(C(=O)N2CCN(Cc3ccccc3)CC2)=C[C@@H](C2CCCCC2)[C@@H]1CCCO | -18.0 | 3.0 | -11.6 | 13.8 | -22.6 | . | . | . | . | . | . | . | .
COCCN1C[C@@H](CO)O[C@@H](n2cnc3c(N4CCOCC4)ncnc32)C1 | . | 2.5 | -17.6 | . | . | . | . | . | . | . | . | . | .
COc1ccc(-c2csc(NC(=O)CS(=O)(=O)c3ccc(F)cc3)n2)cc1OC | 27.8 | 13.6 | 14.7 | 75.8* | 14.1 | 14.9 | -2.1 | 25.4 | 4.5 | . | . | . | .
CC1(C(=O)OCC(=O)Nc2nc(-c3ccc(F)c(F)c3)cs2)CC1(Cl)Cl (stereo not given) | 28.4 | 4.4 | 87.8* | 31.8 | 18.1 | 14.3 | -2.3 | . | . | 48.8* | 76.0* | 8.9 | 3.2
CN(Cc1c(C(=O)N/N=C/c2cccc(Cl)c2)nnn1-c1nonc1N)c1ccccc1 | 38.0 | -1.6 | 19.6 | 46.5 | -5.2 | 9.8 | -6.8 | . | . | . | . | . | .
C=CC[C@H](CC(=O)NCCO)C(=O)NC[C@@H](OC(=O)[C@@H](CC=C)Cc1ccc(F)cc1)c1ccccc1 | -13.5 | 10.1 | 25.3 | 9.4 | -21.2 | . | . | . | . | . | . | . | .
Cc1ccc(NS(=O)(=O)c2ccc(NC(=O)c3ccccc3C(=O)O)cc2)c(C)c1 | -4.2 | 3.3 | -23.7 | 17.9 | -6.4 | . | . | . | . | . | . | . | .
COc1ccc(CNC(=O)C(c2ccc(C)o2)N(Cc2cccs2)C(=O)Cc2cccs2)cc1 (stereo not given) | 46.3* | 22.1 | 87.2* | 63.5 | 13.1 | 9.4 | -3.8 | . | . | 42.2* | 68.4* | 10.9 | 9.3
O=C(NC1CCCCCC1)C1CCN(C(=O)Cc2ccccc2)CC1 | -6.1 | -0.5 | -0.8 | 3.5 | -16.6 | . | . | . | . | . | . | . | .
COC(=O)[C@H](CC(C)C)NS(=O)(=O)N(Cc1ccccc1)[C@@H](CC(C)C)C(=O)OC | 48.6 | 6.1 | 19.7 | 48.3* | -26.8 | 14.5 | -12.1 | 53.6 | 5.3 | . | . | . | .
Cc1cccn2c(=O)c3cc(C(=O)NC4CCCC4)c(=N)n(C4CCCCC4)c3nc12 | -12.7 | -1.2 | 2.4 | 26.8 | -16.3 | . | . | . | . | . | . | . | .
O=C(Nc1ccc(S(=O)(=O)N2CCCC2)cc1)c1ccc(F)cc1 | . | 2.2 | -10.1 | . | . | . | . | . | . | . | . | . | .
CCn1c(SCC(=O)Nc2nc(-c3ccccc3)cs2)nnc1-c1ccccc1O | 79.1* | 24.5 | 38.9 | 86.3* | 0.0 | -8.1 | -20.3 | 86.0* | -10.9 | . | . | . | .
N#Cc1ccc(S(=O)(=O)N2CCCc3nc(-c4ccccc4)ccc32)cc1 | . | 0.2 | -0.9 | . | . | . | . | . | . | . | . | . | .
O=[N+]([O-])c1ccc(N/N=C/c2ccccc2O)cc1 | 34.5 | 37.1 | 79.4* | 17.4 | 27.2 | 23.5 | 17.3 | . | . | 27.5* | 84.4* | 9.2 | 51.5*
COc1ccc(OC)c(/C=N/NC(=O)c2cc3c(OC)cccc3[nH]2)c1 | 70.6* | 11.1 | 15.9 | 100.8* | -22.8 | 31.6* | -14.2 | 88.6* | 10.0 | . | . | . | .
CC(=O)c1cccc(NC(=O)c2ccc(N(Cc3ccccc3C)S(C)(=O)=O)cc2)c1 | 24.2 | 19.8 | 56.8* | 21.9 | 2.1 | 22.0 | 6.5 | . | . | 36.7* | 50.5* | 11.9* | 11.3
CSc1ncccc1C(=O)OCC(=O)N(CC(C)C)C1CCS(=O)(=O)C1 (stereo not given) | -17.8 | -2.1 | 10.8 | 19.4 | -7.2 | . | . | . | . | . | . | . | .
N#Cc1c(Nc2ccccc2)[n+]([O-])c2ccc(Cl)cc2[n+]1[O-] | . | 5.2 | -4.3 | . | . | . | . | . | . | . | . | . | .
COc1ccc(-c2cn3c(C)c(C(=O)Nc4cccc(NC(C)=O)c4)sc3n2)cc1 | 30.1 | 14.7 | 50.2* | 23.8 | 14.6 | 12.4 | -1.6 | . | . | 27.2* | 46.6 | 12.8* | 8.9
Cn1c(=O)c(C(=O)COC(=O)c2cc(-c3ccco3)nc3ccccc23)c(N)n(CC2CC2)c1=O | 37.4 | . | . | 69.4* | 8.1 | 26.0 | -4.3 | 64.5* | 2.6 | . | . | . | .
Oc1ccccc1CN1CCCC(N2CCN(c3cccc(C(F)(F)F)c3)CC2)C1 (stereo not given) | -21.5 | 0.4 | -17.3 | -0.2 | 1.7 | . | . | . | . | . | . | . | .
COc1cccc(C(=O)N2CCC[C@@H]2C(=O)N2CCC[C@H]2C(=O)NCc2ccncc2)c1 | . | 2.0 | -8.7 | . | . | . | . | . | . | . | . | . | .
